In brackets after ≈: the same amount, converted by molar mass. Blank lines part the entries; values can stand above or below the compound they belong to. Activity calls are given as the source filed them. The rule behind the calls is not given here.
What was measured:
[1] = Aqueous solubility of the compound at 1 mg incubated for 24 hrs under shaking condition by LC-MS/MS analysis; type: physicochemical; settings: water
[2] = Permeability of the compound at pH 7.4 at 500 uM incubated for 5 hrs by PAMPA based UV/LC-MS analysis; type: ADME; settings: read-out: permeability
Summary of the method: (§1)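 Donor: compound diluted from 1 mM DMSO stock to 500 µM final in phosphate buffer (pH 7.4, 25 mM). Filter coated with 1% phosphatidylcholine in dodecane; acceptor 50% DMSO/phosphate buffer. 5 h at room temperature with gentle shaking. Donor and acceptor measured by UV/LC-MS; Papp and %MR calculated by equation. Three independent experiments.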

[3] = Permeability of the compound at pH 7.4 assessed as membrane retension at 500 uM incubated for 5 hrs by PAMPA based UV/LC-MS analysis; type: ADME; settings: pH 7.4, 5 h; summary of the method: as §1
[4] = Metabolic stability in human liver microsomes assessed as parent compound remaining at 50 uM incubated for 1 hr in the presence of NADPH regenerating system by UV/LC-MS analysis; type: ADME, Microsome; settings: read-out: Stability
Summary of the method: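 Human liver microsomes (0.2 mg/mL) with NADPH regenerating system and 50 µM compound in DMSO/phosphate buffer (pH 7.4, 25 mM), 1 h at 37 °C. Reaction quenched with acetonitrile and centrifuged; supernatant dried, taken up in methanol, and unmetabolised compound measured by UV/LC-MS. Three independent experiments.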

HepG2 [5] = experiment: Cytotoxicity against human HepG2 cells assessed as reduction in cell viability measured after 48 hrs by MTT assay; type: functional, cell-based; settings: HepG2, 48 h
Summary of the method: (§2)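 HepG2, Huh-7 or A2780 cells in DMEM with 10% FBS, 37 °C, 5% CO2. 2.5 × 10^4 cells seeded per well; compounds in DMSO added next day at 0.1, 1.0, 10.0 and 100.0 µM for 24, 48 or 72 h. IC50 from MTT dose-response by sigmoid fit. Means ± S.D. of three independent experiments in triplicate.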

HepG2 [6] = experiment: Cytotoxicity against human HepG2 cells assessed as reduction in cell viability measured after 24 hrs by MTT assay; type: functional, cell-based; settings: HepG2, 24 h; summary of the method: as §2
[7] = target: T1, Serine/threonine-protein kinase Sgk1 (Homo sapiens) (UniProt O00141); experiment: Inhibition of Sgk1 (unknown origin) at 12.5 uM using peptide substrate incubated for 30 mins in the presence of ATP by scintillation counting method relative to control
T1 sequence (whole entry): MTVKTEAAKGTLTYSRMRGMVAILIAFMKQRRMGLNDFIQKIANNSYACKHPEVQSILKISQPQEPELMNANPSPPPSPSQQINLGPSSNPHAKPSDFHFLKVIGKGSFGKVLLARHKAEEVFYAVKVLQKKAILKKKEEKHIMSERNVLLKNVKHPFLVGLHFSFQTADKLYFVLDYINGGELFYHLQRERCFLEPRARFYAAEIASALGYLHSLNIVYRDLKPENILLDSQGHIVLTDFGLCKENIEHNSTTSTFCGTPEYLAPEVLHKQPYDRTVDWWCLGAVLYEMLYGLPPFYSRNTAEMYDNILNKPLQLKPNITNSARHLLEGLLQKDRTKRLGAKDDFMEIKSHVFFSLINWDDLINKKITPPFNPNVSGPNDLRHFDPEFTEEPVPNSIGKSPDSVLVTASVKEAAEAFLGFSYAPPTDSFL

[8] = target: T1, Serine/threonine-protein kinase Sgk1 (Homo sapiens); experiment: Inhibition of Sgk1 (unknown origin) at 0.6 uM using peptide substrate incubated for 30 mins in the presence of ATP by scintillation counting method relative to control
HepG2 [9] = experiment: Cytotoxicity against human HepG2 cells assessed as reduction in cell viability measured after 72 hrs by MTT assay; type: functional, cell-based; settings: HepG2, 72 h; summary of the method: as §2
Huh-7 [10] = experiment: Cytotoxicity against human Huh-7 cells assessed as reduction in cell viability measured after 24 hrs by MTT assay; type: functional, cell-based; settings: Huh-7, 24 h; summary of the method: as §2
Huh-7 [11] = experiment: Cytotoxicity against human Huh-7 cells assessed as reduction in cell viability measured after 48 hrs by MTT assay; type: functional, cell-based; settings: Huh-7, 48 h; summary of the method: as §2
Huh-7 [12] = experiment: Cytotoxicity against human Huh-7 cells assessed as reduction in cell viability measured after 72 hrs by MTT assay; type: functional, cell-based; settings: Huh-7, 72 h; summary of the method: as §2
HepG2 [13] = experiment: Antitumor activity against human HepG2 cells xenografted in female nude mouse assessed as reduction in tumor growth at 9.5 mg/kg, ip administered for 5 days/week and measured every 7 days for 21 days; type: functional, organism-based; settings: time 21.0 day, in the assay text read “administered daily” for “administered for 5 days/week”
Summary of the method: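 HepG2 cells (2.5 × 10^6, in 1:1 serum-free RPMI/Matrigel) injected subcutaneously in the dorsal posterior-lateral right region of 6-week-old female nude mice. Five mice per group, randomised. Dosing i.p. five days/week, started when tumours reached 100 mm3. Si113 was given in DMSO and prodrugs in saline, dosed to equal molar amounts. Caliper volume (π/6 × a2 × b) measured every 7 days; on day 21 tumours were excised and weighed.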

A2780 [14] = experiment: Cytotoxicity against human A2780 cells assessed as reduction in cell viability measured after 24 hrs by MTT assay; type: functional, cell-based; settings: A2780, 24 h; summary of the method: as §2
A2780 [15] = experiment: Cytotoxicity against human A2780 cells assessed as reduction in cell viability measured after 48 hrs by MTT assay; type: functional, cell-based; settings: A2780, 48 h; summary of the method: as §2
A2780 [16] = experiment: Cytotoxicity against human A2780 cells assessed as reduction in cell viability measured after 72 hrs by MTT assay; type: functional, cell-based; settings: A2780, 72 h; summary of the method: as §2
[17] = Drug concentration in nude female mouse tumor mass xenografted with human A2780 cells at 9.5 mg/kg, ip administered as single dose incubated for 24 hrs followed by heparin treatment by LC-MS/MS analysis; type: ADME, organism-based, Neoplasm; settings: in vivo
Summary of the method: (§3)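 Female nude mice, xenografted subcutaneously with 2.5 × 10^6 A2780TC cells or left non-xenografted, two per group. Single i.p. dose: Si113 9.5 mg/kg in DMSO or prodrug 21 mg/kg in saline. At 24 h, heparin i.p. (5000 U/kg), then sacrifice under CO2. Plasma, tumour and organs extracted with acetonitrile/internal standard and analysed by LC-MS/MS.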

[18] = Drug concentration in nude female mouse ovarian tissue xenografted with human A2780 cells at 9.5 mg/kg, ip administered as single dose incubated for 24 hrs followed by heparin treatment by LC-MS/MS analysis; type: ADME, organism-based, Female gonad; settings: in vivo; summary of the method: as §3
A2780TC [19] = experiment: Antitumor activity against paclitaxel resistant human A2780TC cells xenografted in nude mouse assessed as reduction in tumor volume at 9.3 mg/kg/day, ip administered for 5 days/ week and measured every 7 days for 21 days; type: functional, organism-based; settings: time 21.0 day
A2780TC [20] = experiment: Antitumor activity against paclitaxel resistant human A2780TC cells xenografted in nude mouse assessed as reduction in tumor volume at 9.3 mg/kg/day, ip administered for 5 days/ week and measured every 7 days for 21 days in the presence of paclitaxel; type: functional, organism-based; settings: time 21.0 day
A2780TC [21] = experiment: Antitumor activity against paclitaxel resistant human A2780TC cells xenografted in nude mouse assessed as reduction in tumor growth at 5 mg/kg/day, ip administered for 5 days/ week and measured every 7 days for 21 days; type: functional, organism-based; settings: time 21.0 day
[22] = Drug concentration in naive BALB/C mouse liver at 21 mg/kg, ip administered as single dose incubated for 24 hrs followed by heparin treatment by LC-MS/MS analysis; type: ADME, organism-based; settings: in vivo
Summary of the method: (§4)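 Healthy male BALB/c mice, 4–6 weeks old, given a single i.p. 21 mg/kg prodrug dose in saline. At 24 h, heparin i.p. (5000 U/kg), then sacrifice under CO2. Organs homogenised with acetonitrile containing internal standard, centrifuged, filtered and quantified by LC-MS/MS against calibration curves. n = 3 per time point.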

[23] = Stability of the compound in human plasma assessed as half life at 3 mM measured up to 24 hrs by UV/LC-MS analysis; type: ADME, cell-free
plasmin = plasmin (Homo sapiens, UniProt P00747); experiment: Stability of the compound in human plasmin solution assessed as half life at 7.5 mM measured up to 24 hrs by UV/LC-MS analysis; type: ADME
Summary of the method: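 Human plasmin mixed with Tris buffer (pH 7.4, 100 mM) and prodrug (7.5 mM DMSO stock), incubated at 37 °C. Samples taken from 0 to 24 h, quenched with cold acetonitrile and centrifuged; analysed by UV/LC-MS. t1/2 is time to 50% hydrolysis.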

[24] = Drug concentration in naive BALB/C mouse kidney at 21 mg/kg, ip administered as single dose incubated for 24 hrs followed by heparin treatment by LC-MS/MS analysis; type: ADME, organism-based; settings: in vivo; summary of the method: as §4
[25] = Drug concentration in nude female mouse tumor mass xenografted with human A2780 cells at 21 mg/kg, ip administered as single dose incubated for 24 hrs followed by heparin treatment by LC-MS/MS analysis; type: ADME, organism-based, Neoplasm; settings: in vivo; summary of the method: as §3
[26] = Drug concentration in nude female mouse ovarian tissue xenografted with human A2780 cells at 21 mg/kg, ip administered as single dose incubated for 24 hrs followed by heparin treatment by LC-MS/MS analysis; type: ADME, organism-based, Female gonad; settings: in vivo; summary of the method: as §3

plasmin, sequence (P00747 97-580 limits assumed): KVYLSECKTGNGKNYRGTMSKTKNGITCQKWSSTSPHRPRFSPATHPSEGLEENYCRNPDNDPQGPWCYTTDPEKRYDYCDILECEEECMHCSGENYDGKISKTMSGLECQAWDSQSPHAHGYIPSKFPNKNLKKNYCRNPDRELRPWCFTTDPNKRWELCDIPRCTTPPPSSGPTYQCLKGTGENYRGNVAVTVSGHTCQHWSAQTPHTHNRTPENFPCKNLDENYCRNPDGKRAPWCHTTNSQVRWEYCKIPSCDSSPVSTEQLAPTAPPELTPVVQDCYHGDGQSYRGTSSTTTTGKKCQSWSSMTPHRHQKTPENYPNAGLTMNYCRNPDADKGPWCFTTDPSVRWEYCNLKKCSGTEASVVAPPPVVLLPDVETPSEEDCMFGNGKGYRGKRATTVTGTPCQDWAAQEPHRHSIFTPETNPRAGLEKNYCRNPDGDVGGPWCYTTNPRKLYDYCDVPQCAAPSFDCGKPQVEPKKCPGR
plasmin, sequence (P00747 581-810 limits assumed): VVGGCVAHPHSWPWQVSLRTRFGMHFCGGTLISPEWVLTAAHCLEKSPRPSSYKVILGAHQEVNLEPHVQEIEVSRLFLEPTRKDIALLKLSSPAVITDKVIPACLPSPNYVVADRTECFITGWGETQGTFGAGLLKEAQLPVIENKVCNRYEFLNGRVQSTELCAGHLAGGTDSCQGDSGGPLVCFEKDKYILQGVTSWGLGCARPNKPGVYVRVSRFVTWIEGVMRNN

solubility thermodynamic at 24 h [1]: 0.4 µg/mL (≈ 0.999 µM) | Papp at 5 h, 500 µM [2]: 2.6 ×10⁻⁶ cm/s | permeability [3]: 86.2% | remaining at 1 h, 50 µM [4]: 84% | inhibition [7]: > 90% | inhibition [8]: 75% | Drug uptake [17]: 2.2 nmol/g | Drug uptake [18]: 1.89 nmol/g
SMILES: OCCNc1nc(NCCc2ccccc2)c2cnn(/C=C/c3ccccc3)c2n1
IC50 (HepG2 [5]): 8.29 µM | IC50 (HepG2 [6]): 15.9 µM | IC50 (HepG2 [9]): 3.15 µM | IC50 (Huh-7 [10]): 2.05 µM | IC50 (Huh-7 [11]): 1.88 µM | IC50 (Huh-7 [12]): 0.58 µM | Activity (HepG2 [13]): Active | IC50 (A2780 [14]): 25.6 µM | IC50 (A2780 [15]): 4.56 µM | IC50 (A2780 [16]): 3.47 µM | Activity (A2780TC [19]): Active | Activity (A2780TC [20]): Active

SMILES: CC(=O)O[C@H]1C(=O)[C@@]2(C)[C@H]([C@H](OC(=O)c3ccccc3)[C@]3(O)C[C@H](OC(=O)[C@H](O)[C@@H](NC(=O)c4ccccc4)c4ccccc4)C(C)=C1C3(C)C)[C@]1(OC(C)=O)CO[C@@H]1C[C@@H]2O
Activity (A2780TC [21]): inactive

Drug uptake [22]: 0.81 nmol/g | solubility thermodynamic at 24 h [1]: > 1000 µg/mL | Papp at 5 h, 500 µM [2]: 0.2 ×10⁻⁶ cm/s | half-life [23]: 0.3 h | half-life at 7500 µM (plasmin): 1.5 h | Drug uptake [24]: 1.77 nmol/g | Drug uptake [25]: 5.69 nmol/g | Drug uptake [26]: 4.11 nmol/g
SMILES: C[C@@H](N)C(=O)N[C@@H](Cc1ccccc1)C(=O)N[C@@H](CCCCN)C(=O)OCCNc1nc(NCCc2ccccc2)c2cnn(/C=C/c3ccccc3)c2n1.O=C(O)C(F)(F)F.O=C(O)C(F)(F)F

Drug uptake [22]: 11.05 nmol/g | solubility thermodynamic at 24 h [1]: > 1000 µg/mL | Papp at 5 h, 500 µM [2]: 0.2 ×10⁻⁶ cm/s | half-life [23]: 4.6 h | half-life at 7500 µM (plasmin): 3.1 h | Drug uptake [24]: 3.01 nmol/g
SMILES: C[C@@H](N)C(=O)N[C@@H](Cc1ccccc1)C(=O)N[C@@H](CCCCN)C(=O)NCCCCC(=O)OCCNc1nc(NCCc2ccccc2)c2cnn(/C=C/c3ccccc3)c2n1.O=C(O)C(F)(F)F.O=C(O)C(F)(F)F
